In brackets after ≈: the same amount, converted by molar mass.
How the values were obtained:
Streptococcus pneumoniae = assay: Antibacterial activity against Streptococcus pneumoniae ATCC 49619 after 18 to 24 hrs by broth microdilution method; format: functional
Outline: (§1)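 Strains grown overnight at 35°C on tryptic soy agar; 0.5 McFarland saline suspension diluted in Mueller-Hinton broth, final inoculum 5 × 10⁵ CFU/mL. Twofold serial dilutions, final 0.06 to 32 mg/L, in MHB; incubated 35°C for 18–24h. MIC read visually as lowest concentration preventing growth.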

Enterococcus faecium = assay: Antibacterial activity against vancomycin-resistant Enterococcus faecium 7303 after 18 to 24 hrs by broth microdilution method; format: functional
Outline: (§2)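 MIC by broth microdilution in Mueller-Hinton broth. Strains grown overnight at 35°C on tryptic soy agar, suspended in saline to 0.5 McFarland, diluted in MHB, final inoculum 5 × 10⁵ CFU/mL. Twofold serial dilutions, final 0.06 to 32 mg/L. Incubated 35°C for 18–24 h. MIC read visually as lowest concentration preventing growth.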

Pseudomonas aeruginosa = assay: Antibacterial activity against Pseudomonas aeruginosa ATCC 27853 after 18 to 24 hrs by broth microdilution method; format: functional; outline: as §1
[1] = Therapeutic index, ratio of LD50 for mouse NIH/3T3 cells to MIC for vancomycin-resistant Staphylococcus aureus MI; format: cell-based; conditions: read-out: TI
Outline: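 Index computed as LD50 from NIH-3T3 MTS viability (24 h exposure, 10–100 mg/L, nonlinear regression) divided by VRSA MIC from broth microdilution (5 × 10⁵ CFU/mL, 35°C, 18–24 h, visual read).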

[2] = Cytotoxicity against mouse NIH/3T3 cells after 24 hrs by MTS assay; format: cell-based, NIH3T3; conditions: read-out: LD50
Outline: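 NIH-3T3 mouse embryo fibroblasts kept in DMEM with 10% FBS, about 10,000 cells per well, attached overnight. Treated 24 h with 10, 25, 50 or 100 mg/L compound (DMSO) in DMEM/FBS. MTS added in fresh DMEM for 1 h at 37 °C, absorbance at 490 nm. Four replicates, media negative and 5% DMSO positive controls. Viability relative to untreated cells; LD50 by nonlinear regression.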

Staphylococcus aureus [3] = assay: Antibacterial activity against vancomycin-intermediate Staphylococcus aureus Mu50 after 18 to 24 hrs by broth microdilution method; format: functional; outline: as §1
Staphylococcus aureus [4] = assay: Antibacterial activity against methicillin-resistant Staphylococcus aureus 494 after 18 to 24 hrs by broth microdilution method; format: functional; outline: as §2
Staphylococcus aureus [5] = assay: Antibacterial activity against vancomycin-resistant Staphylococcus aureus MI after 18 to 24 hrs by broth microdilution method; format: functional; outline: as §2
Escherichia coli = assay: Antibacterial activity against Escherichia coli ATCC 25922 after 18 to 24 hrs by broth microdilution method; format: functional; outline: as §1
Klebsiella pneumoniae = assay: Antibacterial activity against Klebsiella pneumoniae CEF 3978 after 18 to 24 hrs by broth microdilution method; format: functional; outline: as §1
Klebsiella aerogenes = assay: Antibacterial activity against Enterobacter aerogenes CEF 3978 after 18 to 24 hrs by broth microdilution method; format: functional; outline: as §1
[6] = Toxicity in sheep RBC assessed as hemolysis at 25 times MIC after 1 hr; format: cell-based, Ovis aries, Erythrocyte; conditions: sheep red blood cells, read-out: Activity
Outline: (§3)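 Sheep RBCs separated from plasma and white cells by centrifugation, washed twice in TBS (10 mM Tris, 150 mM NaCl, pH 7.0), diluted to 1%. Treated with increasing concentrations of compound in DMSO, 37 °C for 1 h, in duplicate. Supernatant absorbance at 414 nm for hemoglobin release; DMSO set as 0%, 1% Triton X as 100% hemolysis.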

[7] = Toxicity in sheep RBC assessed as hemolysis at 50 times MIC after 1 hr; format: cell-based, Ovis aries, Erythrocyte; conditions: sheep red blood cells, read-out: Activity; outline: as §3

Compound `CN[C@H](CC(C)C)C(=O)N[C@H]1C(=O)N[C@@H](CC(N)=O)C(=O)N[C@H]2C(=O)N[C@H]3C(=O)N[C@H](C(=O)N[C@H](C(=O)O)c4cc(O)cc(O)c4-c4cc3ccc4O)[C@H](O)c3ccc(c(Cl)c3)Oc3cc2cc(c3O[C@@H]2O[C@H](CO)[C@@H](O)[C@H](O)[C@H]2O[C@H]2C[C@](C)(N)[C@H](O)[C@H](C)O2)Oc2ccc(cc2Cl)[C@H]1O` [VANCOMYCIN] has an MIC (Streptococcus pneumoniae) of 0.5 µg/mL (≈ 0.345 µM), an MIC (Enterococcus faecium) greater than 32 µg/mL and an MIC (Pseudomonas aeruginosa) greater than 32 µg/mL.
In the case of `COc1ccc(/C=C/Cn2c(=O)[nH]c3sc4c(c3c2=O)C(Cc2ccccc2)CC(C(C)C)C4)cc1` (stereo unspecified), the selectivity ratio [1] was 4, the CC50 at 24 h [2] was 120 µg/mL (≈ 240 µM) and the MIC (Staphylococcus aureus [3]) was greater than 32 µg/mL. It also gave an MIC (Staphylococcus aureus [4]) greater than 32 µg/mL, an MIC (Staphylococcus aureus [5]) greater than 32 µg/mL and an MIC (Streptococcus pneumoniae) of 32 µg/mL (≈ 63.9 µM). The MIC (Enterococcus faecium) was greater than 32 µg/mL, the MIC (Escherichia coli) was greater than 32 µg/mL and the MIC (Pseudomonas aeruginosa) was greater than 32 µg/mL. For the same compound, the MIC (Klebsiella pneumoniae) was greater than 32 µg/mL and the MIC (Klebsiella aerogenes) was 32 µg/mL (≈ 63.9 µM).
`CCOC(=O)c1sc2[nH]c(=O)n(C/C=C/c3ccc(OC)cc3)c(=O)c2c1CCc1ccccc1` showed a selectivity ratio [1] of 3, a CC50 at 24 h [2] of 98 µg/mL (≈ 200 µM) and an MIC (Staphylococcus aureus [3]) greater than 32 µg/mL. The MIC (Staphylococcus aureus [4]) was greater than 32 µg/mL, the MIC (Staphylococcus aureus [5]) was greater than 32 µg/mL and the MIC (Streptococcus pneumoniae) was greater than 32 µg/mL. For the same compound, the MIC (Enterococcus faecium) was greater than 32 µg/mL, the MIC (Escherichia coli) was greater than 32 µg/mL and the MIC (Pseudomonas aeruginosa) was greater than 32 µg/mL. The MIC (Klebsiella pneumoniae) was greater than 32 µg/mL and the MIC (Klebsiella aerogenes) was 8 µg/mL (≈ 16.3 µM).
`CCOC(=O)c1c(NC(=O)NC/C=C/c2ccc(O[Si](C)(C)C(C)(C)C)cc2)sc2c1C(Cc1ccccc1)CC(C(C)C)C2` (stereo unspecified) gave an MIC (Staphylococcus aureus [3]) greater than 32 µg/mL, an MIC (Staphylococcus aureus [4]) greater than 32 µg/mL and an MIC (Staphylococcus aureus [5]) greater than 32 µg/mL. The MIC (Streptococcus pneumoniae) was greater than 32 µg/mL, the MIC (Enterococcus faecium) was greater than 32 µg/mL and the MIC (Escherichia coli) was greater than 32 µg/mL. It also gave an MIC (Pseudomonas aeruginosa) greater than 32 µg/mL, an MIC (Klebsiella pneumoniae) greater than 32 µg/mL and an MIC (Klebsiella aerogenes) greater than 32 µg/mL.
For `CC(C)C1Cc2sc3[nH]c(=O)n(C/C=C/c4ccc(O)cc4)c(=O)c3c2C(Cc2ccccc2)C1` (stereo unspecified), the hemolysis at 1 h, 25 times MIC [6] was 7%, the selectivity ratio [1] was 5 and the CC50 at 24 h [2] was 42 µg/mL (≈ 86.3 µM). It also gave an MIC (Staphylococcus aureus [3]) of 16 µg/mL (≈ 32.9 µM), an MIC (Staphylococcus aureus [4]) of 16 µg/mL (≈ 32.9 µM) and an MIC (Staphylococcus aureus [5]) of 8 µg/mL (≈ 16.4 µM). It also gave an MIC (Streptococcus pneumoniae) of 32 µg/mL (≈ 65.8 µM), an MIC (Enterococcus faecium) of 8 µg/mL (≈ 16.4 µM) and an MIC (Escherichia coli) of 32 µg/mL (≈ 65.8 µM). The MIC (Pseudomonas aeruginosa) was 16 µg/mL (≈ 32.9 µM), the MIC (Klebsiella pneumoniae) was 32 µg/mL (≈ 65.8 µM) and the MIC (Klebsiella aerogenes) was 32 µg/mL (≈ 65.8 µM).
With `CCOC(=O)c1sc2[nH]c(=O)n(C/C=C/c3ccc(O)cc3)c(=O)c2c1CCc1ccccc1` the hemolysis at 1 h, 50 times MIC [7] was 2%, the selectivity ratio [1] was 26 and the CC50 at 24 h [2] was 52 µg/mL (≈ 109 µM). The MIC (Staphylococcus aureus [3]) was 2 µg/mL (≈ 4.2 µM), the MIC (Staphylococcus aureus [4]) was 2 µg/mL (≈ 4.2 µM) and the MIC (Staphylococcus aureus [5]) was 2 µg/mL (≈ 4.2 µM). The MIC (Streptococcus pneumoniae) was 8 µg/mL (≈ 16.8 µM), the MIC (Enterococcus faecium) was 4 µg/mL (≈ 8.39 µM) and the MIC (Escherichia coli) was greater than 32 µg/mL. It also gave an MIC (Pseudomonas aeruginosa) of 32 µg/mL (≈ 67.1 µM), an MIC (Klebsiella pneumoniae) of 32 µg/mL (≈ 67.1 µM) and an MIC (Klebsiella aerogenes) of 16 µg/mL (≈ 33.6 µM).
With `CCOC(=O)c1sc(NC(=O)NC/C=C/c2ccc(OC)cc2)c(C(=O)OCC)c1CCc1ccccc1` the MIC (Staphylococcus aureus [3]) was greater than 32 µg/mL, the MIC (Staphylococcus aureus [4]) was greater than 32 µg/mL and the MIC (Staphylococcus aureus [5]) was greater than 32 µg/mL. The MIC (Streptococcus pneumoniae) was greater than 32 µg/mL, the MIC (Enterococcus faecium) was greater than 32 µg/mL and the MIC (Escherichia coli) was greater than 32 µg/mL. The MIC (Pseudomonas aeruginosa) was greater than 32 µg/mL, the MIC (Klebsiella pneumoniae) was greater than 32 µg/mL and the MIC (Klebsiella aerogenes) was greater than 32 µg/mL.
`CCOC(=O)c1sc(NC(=O)NC/C=C/c2ccc(O[Si](C)(C)C(C)(C)C)cc2)c(C(=O)OCC)c1CCc1ccccc1` gave an MIC (Staphylococcus aureus [3]) greater than 32 µg/mL, an MIC (Staphylococcus aureus [4]) greater than 32 µg/mL and an MIC (Staphylococcus aureus [5]) greater than 32 µg/mL. The MIC (Streptococcus pneumoniae) was greater than 32 µg/mL, the MIC (Enterococcus faecium) was greater than 32 µg/mL and the MIC (Escherichia coli) was greater than 32 µg/mL. The MIC (Pseudomonas aeruginosa) was greater than 32 µg/mL, the MIC (Klebsiella pneumoniae) was greater than 32 µg/mL and the MIC (Klebsiella aerogenes) was greater than 32 µg/mL.

From ChEMBL document CHEMBL1955810, “Thieno[2,3-d]pyrimidinedione derivatives as antibacterial agents” (Eur J Med Chem, 2012)
